Most compounds without a hit are left out; they make up all but 4.2% or so of the library.
AHR activator = AHR activators, primary screen, cell-based, luminescence, luciferase reporter, human | Aryl hydrocarbon receptor (Homo sapiens), P35869 | AHR-responsive luciferase reporter cells | activation, % at 5 µM | hit rate 2.5% among 320,000 | AID 2796, 2010; in the data active = activation above about 47%;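 also: 0% = vehicle wells and 100% = reference agonist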
Target sequence (P35869 whole entry, looked up): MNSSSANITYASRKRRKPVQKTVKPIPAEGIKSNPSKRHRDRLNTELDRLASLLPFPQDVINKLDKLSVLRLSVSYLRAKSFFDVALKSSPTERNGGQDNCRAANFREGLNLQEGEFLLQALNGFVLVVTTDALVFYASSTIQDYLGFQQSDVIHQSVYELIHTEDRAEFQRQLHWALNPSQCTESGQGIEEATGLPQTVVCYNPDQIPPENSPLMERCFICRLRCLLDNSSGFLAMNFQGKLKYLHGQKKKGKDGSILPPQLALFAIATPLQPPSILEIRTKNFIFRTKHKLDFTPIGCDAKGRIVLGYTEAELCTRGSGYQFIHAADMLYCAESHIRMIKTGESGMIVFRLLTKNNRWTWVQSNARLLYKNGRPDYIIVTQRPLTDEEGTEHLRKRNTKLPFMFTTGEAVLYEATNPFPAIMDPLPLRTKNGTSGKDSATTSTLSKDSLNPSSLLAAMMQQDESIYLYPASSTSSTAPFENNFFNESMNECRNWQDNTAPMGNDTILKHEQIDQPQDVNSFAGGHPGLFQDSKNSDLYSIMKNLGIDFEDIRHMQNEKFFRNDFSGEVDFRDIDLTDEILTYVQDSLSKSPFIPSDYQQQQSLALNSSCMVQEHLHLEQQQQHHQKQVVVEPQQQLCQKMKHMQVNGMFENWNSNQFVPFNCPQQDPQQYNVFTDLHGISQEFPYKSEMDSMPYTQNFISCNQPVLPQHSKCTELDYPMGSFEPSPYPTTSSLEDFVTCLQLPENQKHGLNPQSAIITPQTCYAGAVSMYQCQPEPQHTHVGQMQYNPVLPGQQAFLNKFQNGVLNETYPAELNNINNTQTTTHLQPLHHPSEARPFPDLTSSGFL
CTSL1 counter = Fasciola hepatica cathepsin L1 inhibitors, primary screen, counter-screen for PFM18AAP inhibitor project, biochemical, QFRET, fluorogenic peptide substrate | AID 1906, 2009 | hit rate 0.49% among 300,000 | recombinant F. hepatica cathepsin L1, Z-Leu-Arg-MCA fluorescence | inhibition, % at 5.96 µM;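 active = inhibition above the mean of all tested compounds plus 3 SD, set per screening campaign, cut at about 17% in these data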;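 also: 0% = plate median of test compound wells and 100% = 1 µM Z-Phe-Ala-diazomethylketone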
HDAC3 inhib = HDAC3 deacetylase inhibitors, primary screen, biochemical, fluorescence, cell-free homogeneous; Histone deacetylase 3 (Homo sapiens), O15379; recombinant HDAC3, fluorogenic peptide/trypsin coupled; inhibition, % at 8.3 µM; hit rate 0.15% among 320,000; in the data active = inhibition above about 26%, passing the limit was not always enough
SENP1 FRET inh = human SENP1 catalytic domain inhibitors, primary screen, biochemical, FRET, uHTS; Sentrin-specific protease 1 (Homo sapiens), Q9P0U3; inhibition, % at 10 µM; AID 624204, 2012; recombinant SENP1 catalytic domain, CyPet-SUMO1-YPet FRET cleavage; hit rate 0.21% among 360,000;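 active = inhibition at least 30% at 10 µM, raw YFP signal under a set limit, fluorescence ratio 0.5 to 1.5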;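 also: 0% = enzyme with DMSO and 100% = no enzyme wells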
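system = hSENP1 catalytic domain, recombinant | reagent = SFCypet-SUMO1-SFYpet substrate at 25 nM | doses = one dose per compound, 10 µM, 0.5% DMSO | incubation = enzyme reaction for 50 min at room temperature, dark | measured by = FRET, CFP and YFP emission | controls = no-enzyme low, enzyme-DMSO high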
PfM18AAP inh = PfM18AAP inhibitors, malaria aminopeptidase, primary screen, biochemical, QFRET, recombinant enzyme | M18 aspartyl aminopeptidase (Plasmodium falciparum 3D7) | H-Glu-NHMec fluorogenic cleavage | inhibition, % at 7.35 µM | hit rate 1.2% among 290,000 | AID 1822, 2009;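 active = inhibition above the campaign mean inhibition over all tested compounds plus 3 SD, cut at about 28% in these data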;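 also: 0% = plate median of test compound wells and 100% = 2 mM ZnCl2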
FXN GAA850 act = FXN promoter activators, primary screen, cell-based, luciferase luminescence, HEK293 lucGAA850; HEK293 lucGAA850 FXN promoter luciferase reporter, 24 h; percent of 10 µM SAHA response; activation, % at 6 µM; hit rate 0.56% among 360,000;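 active = activation above the average of all compounds screened plus 3 SD, cutoff fixed separately per campaign, cut at about 7.5% in these data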;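 also: 0% = DMSO wells and 100% = 10 µM SAHA wells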
GAA30 FXN cntr = GAA30 FXN promoter activators, confirmation, counter-screen for GAA850 frataxin promoter activator project, cell-based, luminescence, HEK293, lucGAA30, triplicate; shares compounds with FXN GAA850 act; HEK293 lucGAA30 FXN promoter luciferase, 24 h; DMSO = 0%, 5 µM ipriflavone = 100%; activation, % at 6 µM; hit rate 66% among 1,900;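 active = mean activation above the mean of solvent-only control wells plus 3 SD, cut at about 22% in these data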;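 also: counterscreen of GAA850 promoter hits where activity marks nonselective or luminescence artifacts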
GAA850 confirm = FXN GAA850 promoter activators in reporter cells, confirmation, cell-based, luminescence, HEK293 lucGAA850, triplicate; shares compounds with FXN GAA850 act; HEK293 lucGAA850 FXN promoter luciferase reporter, 24 h; 100% = activation by SAHA; activation, % at 6 µM; hit rate 86% among 1,900;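 active = mean activation above a set limit taken from the primary screen, cut at about 8% in these data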;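 also: 0% = DMSO wells and 100% = 10 µM SAHA wells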
An asterisk follows results filed as active; · = no result shown.

SMILES	AHR activator	CTSL1 counter	HDAC3 inhib	SENP1 FRET inh	PfM18AAP inh	FXN GAA850 act	GAA30 FXN cntr	GAA850 confirm
C/C(=N\NC(=O)c1ccc(F)cc1)c1ccc(N2CCOCC2)cc1	2	3	5	0	-8	1	·	·
COc1ccc(-c2[nH]c3ccccc3c2SCCNC(=O)c2ccccc2)cc1	26	-5	6	-29	-4	22*	2	5
Clc1nc(-c2cccnc2)nc2scc(-c3ccccc3)c12	68*	0	-6	-8	3	8.1*	97*	31*
O=C(N/N=C/c1ccccc1)NC1CCCCC1	2	0	0	1	-7	8.6*	62*	20*
COc1ccc(-c2nc3ccccc3s2)cc1NC(C)=O	57*	1	1	-1	-7	8.4*	124*	40*
O=C(O)COc1ccccc1/C=N/NC(=O)c1cccc(S(=O)(=O)N2CCOCC2)c1	-1	1	4	0	-2	2	·	·
CCCS(=O)(=O)Nc1ccc(N2CCCCC2)c(S(=O)(=O)Nc2ccccc2OC)c1	·	·	·	0	·	7.8*	19	9.1*
Cc1cc(NC(=O)C(C)SCC(=O)Nc2cc(C(F)(F)F)ccc2N2CCOCC2)no1 (centres undefined)	2	0	-1	2	·	8.8*	26*	13*
Cc1ccc(O)c(NC2=C(Cl)C(=O)N(Cc3ccccc3)C2=O)c1	·	·	·	3	23	8.1*	21	12*
O=c1[nH]c2ccccc2nc1/C=C/c1ccc(O)cc1	·	·	·	-27	1	7.6*	121*	35*
Clc1ccc2oc(-c3ccccc3)cc(=NCCCN3CCOCC3)c2c1	·	·	·	2	0	9.4*	51*	22*
COc1cc(/C=C2/C(=N)N3C(=NC2=O)SN=C3S(C)(=O)=O)ccc1OC(=O)c1ccco1	2	0	24	-58	6	1	·	·
Cc1cccc2nc(COc3ccc4ccccc4c3Br)cn12	16	1	·	-8	2	12*	134*	48*
CSc1c2c(nc3ncnn13)CCC2	-2	2	1	-2	0	-2	·	·
CCOC(=O)c1sc(-c2ccc(Br)cc2)cc1N	-9	3	3	-6	-6	16*	117*	43*
CCOc1cc(CNc2ccc(S(N)(=O)=O)cc2)ccc1OCC(=O)NC(C)(C)C	1	-1	7	1	8	-1	·	·
CC(C)(CC(=O)O)CC(=O)NCc1c(Cl)cccc1Oc1ccccc1	3	-2	-1	2	-14	1	·	·
CCCn1cnc2c(cnn2-c2ccc(F)cc2)c1=O	0	-1	0	2	1	10.0*	59*	18*
O=C(NCc1ccccn1)c1cccc(NS(=O)(=O)c2ccc(Br)cc2)c1	1	·	2	-2	·	0	·	·
COc1ccc(Cl)cc1CC=NNC(=O)c1cccc(C)c1O	·	·	·	2	·	4	·	·
Cc1ccc(NC2=Nc3ccccc3N3C2=Nc2c(c(C)nn2-c2ccccc2)C3c2ccc(O)c(O)c2)cc1 (centres undefined)	·	·	·	8	11	-2	·	·
O=C(Cc1ccccc1)Nc1ccc(NC(=O)c2ccco2)cc1	-6	-1	3	3	-11	7.9*	48*	22*
CCC(C)(C)n1nnnc1C(c1ccc(C)cc1)N(Cc1ccco1)Cc1cccs1 (centres undefined)	0	0	9	-1	-4	8.3*	6	8.8*
O=C(N/N=C/C(Br)=C\c1ccccc1)c1ccc2nc[nH]c2c1	18	3	8	0	1	8.5*	38*	19*
O=C(NN=C1C2CC3CC(C2)CC1C3)c1ccccc1O	6	-2	-9	1	6	4	·	·
SMILES	AHR activator	CTSL1 counter	HDAC3 inhib	SENP1 FRET inh	PfM18AAP inh	FXN GAA850 act	GAA30 FXN cntr	GAA850 confirm
CCOc1ccc(NC(=O)CNC(=O)Cc2ccccc2)cc1	·	·	·	2	2	5	·	·
COC(=O)c1ccc(NC(=O)CSC2=NCCN2)cc1	1	3	-4	5	6	10.0*	34*	16*
O=C(/C=C/c1ccccc1)/C=C/c1ccccc1	0	-4	·	-3	21	7.9*	32*	30*
CC(C)(C)n1nnnc1C(c1cc2ccccc2o1)N1CCN(C(=O)OCc2ccccc2)CC1 (centres undefined)	·	·	·	2	·	·	·	·
COc1ccc(NC(=O)C2(C)Cc3c(-c4cccc(NC(C)=O)c4)ccnc3O2)cn1 (centres undefined)	·	·	·	-4	·	-2	·	·
O=c1cc(/C=C/c2cccs2)[nH]c2ccccc12	4	5	-5	-2	-4	-1	·	·
Cc1cc(NC(=O)CCCS(=O)(=O)c2nc(-c3cccs3)cc(C(F)(F)F)n2)no1	3	2	-15	0	-30	9.6*	-45	-1
CN=C1SC(CC(=O)Nc2cccc(C(F)(F)F)c2)C(=O)N1C (centres undefined)	3	2	2	-1	3	1	·	·
CCOCC(=O)Nc1cc(C(=O)Nc2cccc(C)c2C)ccc1Cl	0	-1	2	3	-5	0	·	·
CCOC(=O)c1oc2c(c1C)/C(=N/O)CCC2	1	-3	3	1	7	8.0*	65*	23*
Cc1ccc(NC(=O)CSCC(=O)Nc2ccccc2N2CCCCC2)cc1	2	5	2	-1	·	12*	13	13*
O=S1(=O)N[C@@H](Cc2ccccc2)COc2ccc(Cl)cc21	·	·	·	3	·	1	·	·
C/C(=N\NC(=O)c1ccccc1)c1ccc(N2CCCCC2)cc1	3	-1	6	2	1	8.0*	98*	34*
O=C(Nc1ccc2c(c1)OCCO2)C1c2ccccc2OCC(=O)N1CCc1ccccc1 (centres undefined)	·	·	·	1	·	·	·	·
CCOC(=O)C1=C(COC(=O)/C=C/c2ccccc2F)NC(=O)NC1C (centres undefined)	-1	3	8	0	·	1	·	·
Cc1ccc(S(=O)(=O)N2CCC(C(=O)Nc3ccc(S(=O)(=O)N4CCCC4)cc3)CC2)cc1C	-1	3	4	1	·	-3	·	·

Assay outcomes from PubChem BioAssay.
